Experimental data reported in ChEMBL document CHEMBL1781927, “Highly selective c-Jun N-terminal kinase (JNK) 3 inhibitors with in vitro CNS-like pharmacokinetic properties II. Central core replacement” (Bioorg Med Chem Lett, 2011).
≈ marks a conversion by molar mass, not a printed value.

What was measured:
[1] = Oxidative metabolic stability in human liver microsomes assessed as compound remaining after 30 mins; format: ADME, Microsome; conditions: read-out: Stability
Procedure, shortened: (§1)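 Liver microsomes, mouse or human, were incubated with the compound for 30 min under oxidative conditions. The read-out is the percent of parent compound remaining.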

[2] = molecular target: Mitogen-activated protein kinase 8 (Homo sapiens, UniProt P45983); assay: Inhibition of JNK1 by TR-FRET assay
Procedure, shortened: (§2)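 IC50s were determined at a single fixed ATP concentration, and each value is the mean of at least three independent experiments.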

[3] = molecular target: Mitogen-activated protein kinase 10 (Homo sapiens, UniProt P53779); assay: Inhibition of JNK3 by TR-FRET assay; procedure, shortened: as §2
[4] = Oxidative metabolic stability in mouse liver microsomes assessed as compound remaining after 30 mins; format: ADME, Microsome; conditions: read-out: Stability; procedure, shortened: as §1
[5] = molecular target: Mitogen-activated protein kinase 9 (Homo sapiens, UniProt P45984); assay: Inhibition of JNK2 by TR-FRET assay; procedure, shortened: as §2
[6] = Apparent permeability from apical to basolateral side in MDCK2 cells at 5 uM after 120 mins; format: ADME, cell-based, Canis lupus familiaris, MDCK-II; conditions: dog, MDCK
[7] = Selectivity ratio of IC50 for JNK1 to IC50 for JNK3
[8] = Solubility of the compound; format: physicochemical

Mitogen-activated protein kinase 9, sequence (P45984 whole entry): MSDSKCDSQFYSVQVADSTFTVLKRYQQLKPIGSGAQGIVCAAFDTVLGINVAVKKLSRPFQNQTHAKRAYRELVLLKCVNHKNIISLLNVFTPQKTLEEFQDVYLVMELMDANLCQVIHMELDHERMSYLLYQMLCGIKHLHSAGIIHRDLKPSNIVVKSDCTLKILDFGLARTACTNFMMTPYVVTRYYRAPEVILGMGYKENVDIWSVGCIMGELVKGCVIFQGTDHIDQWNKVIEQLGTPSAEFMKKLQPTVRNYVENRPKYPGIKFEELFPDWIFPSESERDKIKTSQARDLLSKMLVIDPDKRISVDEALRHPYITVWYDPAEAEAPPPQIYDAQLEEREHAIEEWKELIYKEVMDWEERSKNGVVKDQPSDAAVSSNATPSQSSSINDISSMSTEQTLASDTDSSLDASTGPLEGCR
Mitogen-activated protein kinase 10, sequence (P53779 whole entry): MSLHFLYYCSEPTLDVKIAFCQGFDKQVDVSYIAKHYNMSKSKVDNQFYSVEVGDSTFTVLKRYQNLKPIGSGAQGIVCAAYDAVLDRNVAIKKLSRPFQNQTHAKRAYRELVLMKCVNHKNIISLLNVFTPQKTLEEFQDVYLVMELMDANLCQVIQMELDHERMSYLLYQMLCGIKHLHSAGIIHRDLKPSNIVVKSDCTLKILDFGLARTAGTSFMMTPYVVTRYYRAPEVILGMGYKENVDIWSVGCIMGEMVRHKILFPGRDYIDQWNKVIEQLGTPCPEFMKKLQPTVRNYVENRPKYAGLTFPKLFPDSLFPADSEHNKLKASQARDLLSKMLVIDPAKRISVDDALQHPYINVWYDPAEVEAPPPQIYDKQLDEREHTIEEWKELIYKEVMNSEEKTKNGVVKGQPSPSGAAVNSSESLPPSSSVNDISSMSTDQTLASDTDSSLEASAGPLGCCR
Mitogen-activated protein kinase 8, sequence (P45983 whole entry): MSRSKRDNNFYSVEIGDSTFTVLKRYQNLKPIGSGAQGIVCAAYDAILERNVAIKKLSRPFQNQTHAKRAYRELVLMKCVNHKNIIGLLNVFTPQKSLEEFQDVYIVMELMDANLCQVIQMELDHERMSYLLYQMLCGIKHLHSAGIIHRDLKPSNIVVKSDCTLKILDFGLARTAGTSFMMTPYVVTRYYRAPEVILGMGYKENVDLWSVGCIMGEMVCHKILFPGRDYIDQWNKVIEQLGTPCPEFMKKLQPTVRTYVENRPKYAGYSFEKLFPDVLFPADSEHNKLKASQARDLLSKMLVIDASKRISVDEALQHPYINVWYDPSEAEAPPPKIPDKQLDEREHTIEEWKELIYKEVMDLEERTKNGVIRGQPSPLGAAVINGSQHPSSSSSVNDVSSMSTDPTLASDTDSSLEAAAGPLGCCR

Structure (SMILES)	remaining at 0.5 h [1]	IC50 [2]	IC50 [3]	remaining at 0.5 h [4]	IC50 [5]	Papp A→B at 2 h, 5 µM [6]	Ratio IC50 [7]	solubility [8]
c1ccc2cc(-n3nccc3-c3ccncc3)ccc2c1	58%	> 50 µM	1.23 µM	11%	4.88 µM	–	–	–
c1ccc2cc(-c3[nH]nnc3-c3ccncc3)ccc2c1	44%	6.85 µM	0.364 µM	2%	1.22 µM	15.2 ×10⁻⁶ cm/s	–	–
c1ccc2cc(-c3[nH]ncc3-c3ccncc3)ccc2c1	–	–	–	–	–	–	20	–
S=c1[nH]nc(-c2ccnc(NCC3CC3)c2)n1-c1ccc2ccccc2c1	–	> 50 µM	0.945 µM	–	2.25 µM	–	–	35 µM (≈ 13.1 µg/mL)
c1ccc2cc(-n3ccnc3-c3ccncc3)ccc2c1	18%	> 50 µM	1.91 µM	0%	6.39 µM	–	–	–
S=c1[nH]nc(-c2ccnc(Br)c2)n1-c1ccc2ccccc2c1	–	> 50 µM	> 50 µM	–	> 50 µM	–	–	35 µM (≈ 13.4 µg/mL)
Clc1nnn(-c2ccncc2)c1-c1ccc2ccccc2c1	5%	> 50 µM	12.6 µM	0%	37.9 µM	–	–	–
